Measurements published in ChEMBL document CHEMBL1133761, “Structure-activity relationships of (E)-5-(2-bromovinyl)uracil and related pyrimidine nucleosides as antiviral agents for herpes viruses” (J Med Chem, 2000).
pEC50: −log10 of the molar value.

Experiments:
[1] = system: Human alphaherpesvirus 3; assay: Effective concentration to show 50% of activity was measured on varicella zoster virus(VZV) cell culture; assay type: functional, organism-based
[2] = Effective concentration to show 50% of activity was measured on herpes simplex virus-1 KOS strain cell culture.; assay type: functional, Human alphaherpesvirus 1
Procedure, shortened: (§1)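 Plaque reduction assay in Vero cells kept in RPMI 1640 with 10% FBS. HSV-1 was KOS strain and HSV-2 was strain 333. EC50 is based on the reduction in plaques.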

[3] = system: CCRF-CEM; assay: Dose that inhibited 50% cell growth of human T-lymphoid CEM cells compared with untreated control; assay type: functional
Procedure, shortened: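 CEM cells in log-phase growth were exposed to serial drug dilutions and kept for three generations, then counted by Coulter counter. ID50 is the dose giving 50% growth inhibition versus untreated control.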

[4] = system: Human gammaherpesvirus 4; assay: Effective concentration to show 50% of activity was measured on Epstein Barr virus(EBV) cell culture; assay type: functional, organism-based
Procedure, shortened: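 EBV-producing H-1 cells were kept in RPMI 1640 with 10% FBS. Inhibition of viral growth was read as reduced viral DNA synthesis and expressed as EC50.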

[5] = Effective concentration to show 50% of activity was measured on herpes simplex virus-2 333 strain cell culture.; assay type: functional, Human alphaherpesvirus 2; procedure, shortened: as §1
[6] = system: CCRF-CEM; assay: The mitochondrial toxicity was measured on human T-lymphoid CEM cells.; assay type: functional
Procedure, shortened: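 Human T-lymphoid CEM cells were incubated with drug at various concentrations, with medium and drug renewed on days 4 and 6, and harvested on day 8. DNA was extracted in TE (25 mM Tris pH 8.0, 1 mM EDTA), treated with RNase A and proteinase K, slot-blotted and probed with an mtDNA-specific probe.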

[7] = system: Human alphaherpesvirus 3; assay: The effective concentration to show 50% of activity was measured on varicella zoster virus(VZV) cell culture; assay type: functional, organism-based
Procedure, shortened: (§2)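 VZV Ellen strain was used. Antiviral effect was scored as inhibition of viral DNA synthesis and expressed as EC50.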

[8] = The effective concentration to show 50% of activity was measured on herpes simplex virus-1 with strain KOS cell culture.; assay type: functional, cell-based, Human alphaherpesvirus 1; procedure, shortened: as §1
[9] = system: Human alphaherpesvirus 3; assay: The effective concentration to show 50% of activity was measured on varicella zoster virus(Ellen) cell culture; assay type: functional, organism-based; procedure, shortened: as §2

Question: What does the source list for O=c1[nH]c(=O)n(C2CO[C@@H](CO)O2)cc1/C=C/Br (stereo partly drawn)?
Answer: pEC50 ([1]; Human alphaherpesvirus 3): 4.59; pEC50 [2]: < 4.30; ID50 [3]: > 100 µM; pEC50 ([4]; human gammaherpesvirus 4): < 4.30; pEC50 [5]: < 4.30

Question: With Nc1nc2c(ncn2COCCO)c(=O)[nH]1 [ACYCLOVIR] as the molecule, how does the pEC50 [2] read?
Answer: 4.87

Question: What about the ID50 [3] of the same molecule?
Answer: > 100 µM

Question: What about the pEC50 ([4]; human gammaherpesvirus 4) of the same molecule?
Answer: 4.71

Question: And the ID50 [6]?
Answer: > 200 µM

Question: With O=c1[nH]c(=O)n([C@@H]2CO[C@H](CO)O2)cc1/C=C/Br as the molecule, how does the pEC50 ([1]; Human alphaherpesvirus 3) read?
Answer: 7.15

Question: What about the pEC50 [2] of the same molecule?
Answer: 4.44

Question: What about the ID50 [3] of the same molecule?
Answer: > 100 µM

Question: And the pEC50 ([4]; human gammaherpesvirus 4)?
Answer: 6.23

Question: What about the pEC50 [5] of the same molecule?
Answer: < 4.30

Question: And the ID50 [6]?
Answer: > 200 µM

Question: With O=c1[nH]c(=O)n([C@H]2O[C@@H](CO)[C@H](O)[C@H]2O)cc1/C=C/Br (stereo in doubt; 4) as the molecule, how does the pEC50 [1] read?
Answer: < 4.30

Question: And the pEC50 [2]?
Answer: < 4.30

Question: What about the ID50 [3] of the same molecule?
Answer: > 100 µM

Question: And the pEC50 ([4]; human gammaherpesvirus 4)?
Answer: < 4.30

Question: What about the pEC50 [5] of the same molecule?
Answer: < 4.30

Question: Which ID50 [3] does the source give for O=c1[nH]c(=O)n([C@@H]2CO[C@H](CO)O2)cc1I here?
Answer: > 100 µM

Question: And the pEC50 ([4]; human gammaherpesvirus 4)?
Answer: 7.48

Question: What about the ID50 [6] of the same molecule?
Answer: > 200 µM

Question: What about the pEC50 [7] of the same molecule?
Answer: 4.77

Question: Which results are given for O=c1[nH]c(=O)n([C@H]2CO[C@H](CO)O2)cc1/C=C/I?
Answer: pEC50 ([1]; Human alphaherpesvirus 3): < 4.52; pEC50 [2]: < 4.30; ID50 [3]: > 100 µM; pEC50 ([4]; human gammaherpesvirus 4): < 4.30; pEC50 [5]: < 4.30; ID50 [6]: > 25 µM

Question: With O=c1[nH]c(=O)n([C@@H]2CO[C@H](CO)O2)cc1Br as the molecule, how does the pEC50 ([1]; Human alphaherpesvirus 3) read?
Answer: < 4.52

Question: What about the ID50 [3] of the same molecule?
Answer: > 100 µM

Question: What about the pEC50 ([4]; human gammaherpesvirus 4) of the same molecule?
Answer: 6.72

Question: What about the ID50 [6] of the same molecule?
Answer: > 200 µM

Question: With O=c1[nH]c(=O)n([C@@H]2CO[C@H](CO)O2)cc1/C=C/I as the molecule, how does the pEC50 ([1]; Human alphaherpesvirus 3) read?
Answer: 7.46

Question: And the pEC50 [2]?
Answer: 4.48

Question: And the ID50 [3]?
Answer: > 100 µM

Question: And the pEC50 ([4]; human gammaherpesvirus 4)?
Answer: 5.41

Question: And the pEC50 [5]?
Answer: < 4.30

Question: And the ID50 [6]?
Answer: > 200 µM

Question: With O=c1[nH]c(=O)n([C@@H]2CO[C@@H](CO)O2)cc1/C=C/Br as the molecule, how does the pEC50 ([1]; Human alphaherpesvirus 3) read?
Answer: < 4.52

Question: And the pEC50 [2]?
Answer: < 4.30

Question: What about the ID50 [3] of the same molecule?
Answer: > 100 µM

Question: What about the pEC50 ([4]; human gammaherpesvirus 4) of the same molecule?
Answer: < 4.30

Question: What about the pEC50 [5] of the same molecule?
Answer: < 4.30

Question: With O=c1[nH]c(=O)n([C@H]2CO[C@H](CO)O2)cc1/C=C/Br as the molecule, how does the pEC50 ([1]; Human alphaherpesvirus 3) read?
Answer: < 4.52

Question: And the pEC50 [2]?
Answer: < 4.30

Question: And the ID50 [3]?
Answer: > 100 µM

Question: What about the pEC50 ([4]; human gammaherpesvirus 4) of the same molecule?
Answer: < 4.30

Question: And the pEC50 [5]?
Answer: < 4.30

Question: What about the ID50 [6] of the same molecule?
Answer: > 25 µM

Question: Which results are given for O=c1[nH]c(=O)n([C@H]2CO[C@H](CO)O2)cc1/C=C/Cl?
Answer: pEC50 ([1]; Human alphaherpesvirus 3): < 4.52; pEC50 [2]: < 4.30; ID50 [3]: > 100 µM; pEC50 ([4]; human gammaherpesvirus 4): < 4.30; pEC50 [5]: < 4.30; ID50 [6]: > 25 µM

Question: With O=c1[nH]c(=O)n([C@H]2O[C@@H](CO)[C@H](O)[C@H]2O)cc1/C=C/Br (stereo in doubt) as the molecule, how does the pEC50 [1] read?
Answer: 9.00

Question: What about the pEC50 [4] of the same molecule?
Answer: 4.33

Question: What about the ID50 [6] of the same molecule?
Answer: > 200 µM

Question: With Nc1nc(O)c2ncn(CCC(CO)CO)c2n1 [PENCICLOVIR] as the molecule, how does the ID50 [3] read?
Answer: > 100 µM

Question: And the ID50 [6]?
Answer: > 200 µM

Question: What about the pEC50 [7] of the same molecule?
Answer: 6.85

Question: And the pEC50 [8]?
Answer: 4.74

Question: Which results are given for O=c1[nH]c(=O)n(C2CS[C@@H](CO)O2)cc1/C=C/Br (stereo partly drawn)?
Answer: pEC50 [2]: < 4.30; ID50 [3]: > 100 µM; pEC50 [5]: < 4.30

Question: With O=c1[nH]c(=O)n([C@@H]2CO[C@H](CO)O2)cc1/C=C/Cl as the molecule, how does the pEC50 ([1]; Human alphaherpesvirus 3) read?
Answer: 6.82

Question: What about the pEC50 [2] of the same molecule?
Answer: 4.74

Question: What about the ID50 [3] of the same molecule?
Answer: > 100 µM

Question: And the pEC50 ([4]; human gammaherpesvirus 4)?
Answer: 6.31

Question: What about the pEC50 [5] of the same molecule?
Answer: < 4.30

Question: And the ID50 [6]?
Answer: > 200 µM

Question: With O=c1[nH]c(=O)n([C@H]2O[C@@H](CO)[C@H](O)[C@H]2F)cc1/C=C/Br as the molecule, how does the pEC50 ([1]; Human alphaherpesvirus 3) read?
Answer: < 4.30

Question: What about the pEC50 [2] of the same molecule?
Answer: < 4.30

Question: What about the ID50 [3] of the same molecule?
Answer: > 100 µM

Question: What about the pEC50 [5] of the same molecule?
Answer: < 4.30

Question: With O=c1[nH]c(=O)n([C@H]2C[C@H](O)[C@@H](CO)O2)cc1/C=C/Br [BRIVUDINE] as the molecule, how does the pEC50 [9] read?
Answer: < 4.30

Question: What about the pEC50 ([1]; Human alphaherpesvirus 3) of the same molecule?
Answer: 7.30

Question: What about the pEC50 [2] of the same molecule?
Answer: < 4.30

Question: What about the ID50 [3] of the same molecule?
Answer: > 100 µM

Question: And the pEC50 ([4]; human gammaherpesvirus 4)?
Answer: < 4.30

Question: And the pEC50 [5]?
Answer: < 4.30

Question: And the ID50 [6]?
Answer: > 100 µM

Question: With O=c1[nH]c(=O)n([C@H]2O[C@@H](CO)[C@H](O)[C@@H]2F)cc1/C=C/Br as the molecule, how does the pEC50 ([1]; Human alphaherpesvirus 3) read?
Answer: < 4.30

Question: What about the pEC50 [2] of the same molecule?
Answer: < 4.30

Question: What about the ID50 [3] of the same molecule?
Answer: > 100 µM

Question: What about the pEC50 [5] of the same molecule?
Answer: < 4.30
